From ChEMBL document CHEMBL3808334, “Synthesis and in vitro evaluation of novel triazine analogues as anticancer agents and their interaction studies with bovine serum albumin” (Eur J Med Chem, 2016)

How the values were obtained:
Assay type in all cases: functional
MDA-MB-435 = assay: Growth inhibition of human MDA-MB-435 cells incubated for 48 hrs by sulforhodamine B assay; details: MDA-MB-435, 48 h
Method in brief: (§1)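 Cells were plated at 5,000–40,000 per well according to doubling time and preincubated 24 h at 37 °C in 5% CO2; time-zero plates were then TCA-fixed. Five concentrations (10-fold or ½-log dilutions, DMSO stock) were incubated 48 h. Cells were TCA-fixed, stained with 0.4% SRB and read at 515 nm. GI50 was taken where [(Ti−Tz)/(C−Tz)]×100 = 50.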

[1] = Growth inhibition of human PC3 cells assessed as cell growth at 10 uM incubated for 48 hrs by sulforhodamine B assay; details: PC-3, 48 h, read-out: Activity
[2] = Growth inhibition of human Caki1 cells assessed as cell growth at 10^-8 M incubated for 48 hrs by sulforhodamine B assay; details: CAKI-1, 48 h, read-out: Activity
Method in brief: (§2)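 Cells seeded at 5,000–40,000/well according to doubling time and preincubated 24 h at 37 °C, 5% CO2. Time-zero plates were TCA-fixed. DMSO concentrate was diluted in medium with 50 µg/ml gentamicin to give five concentrations (10-fold or ½ log steps), then exposed 48 h. Cells were TCA-fixed, stained with 0.4% SRB and read at 515 nm. Percent growth was taken against time-zero and control; GI50, TGI and LC50 derived.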

SR [3] = assay: Growth inhibition of human SR cells assessed as cell growth at 10 uM incubated for 48 hrs by sulforhodamine B assay; details: read-out: Activity
KM12 = assay: Growth inhibition of human KM12 cells assessed as cell growth at 10^-7 M incubated for 48 hrs by sulforhodamine B assay; details: KM12, 48 h, read-out: Activity
SR [4] = assay: Growth inhibition of human SR cells assessed as cell growth at 10^-5 M incubated for 48 hrs by sulforhodamine B assay; details: read-out: Activity
SK-MEL-28 [5] = assay: Growth inhibition of human SK-MEL-28 cells incubated for 48 hrs by sulforhodamine B assay; details: SK-MEL-28, 48 h; method in brief: as §1
[6] = Growth inhibition of human SF539 cells assessed as cell growth at 10^-8 M incubated for 48 hrs by sulforhodamine B assay; details: SF-539, 48 h, read-out: Activity
[7] = Growth inhibition of human OVCAR5 cells assessed as cell growth at 10^-5 M incubated for 48 hrs by sulforhodamine B assay; details: OVCAR-5, 48 h, read-out: Activity
[8] = Growth inhibition of human OVCAR4 cells incubated for 48 hrs by sulforhodamine B assay; details: OVCAR-4, 48 h; method in brief: as §1
NCI/ADR-RES = assay: Growth inhibition of human NCI/ADR-RES cells assessed as cell growth at 10^-5 M incubated for 48 hrs by sulforhodamine B assay; details: read-out: Activity
ACHN = assay: Growth inhibition of human ACHN cells assessed as cell growth at 10^-5 M incubated for 48 hrs by sulforhodamine B assay; details: read-out: Activity
Method in brief: (§3)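 Five-dose assay: five concentrations from 10-fold or ½-log serial dilutions. Cells are plated at 5,000–40,000 per well according to doubling time, grown 24 h, then exposed 48 h at 37 °C, 5% CO₂. Fixed with cold 50% TCA (final addition) for 60 min at 4 °C and stained with 0.4% SRB in 1% acetic acid. Bound dye is solubilized in 10 mM Tris base and read at 515 nm. GI₅₀ is where [(Ti−Tz)/(C−Tz)]×100 = 50, with a time-zero plate as Tz.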

[9] = Growth inhibition of human SNB75 cells assessed as cell growth at 10 uM incubated for 48 hrs by sulforhodamine B assay; details: SNB-75, 48 h, read-out: Activity
[10] = Growth inhibition of human TK10 cells assessed as cell growth at 10^-4 M incubated for 48 hrs by sulforhodamine B assay; details: TK-10, 48 h, read-out: Activity
A498 = assay: Growth inhibition of human A498 cells incubated for 48 hrs by sulforhodamine B assay; details: A498, 48 h; method in brief: as §3
NCI-H23 [11] = assay: Growth inhibition of human NCI-H23 cells incubated for 48 hrs by sulforhodamine B assay; details: NCI-H23, 48 h; method in brief: as §1
Malme-3M = assay: Growth inhibition of human MALME-3M cells assessed as cell growth at 10^-8 M incubated for 48 hrs by sulforhodamine B assay; details: read-out: Activity
SK-MEL-28 [12] = assay: Growth inhibition of human SK-MEL-28 cells assessed as cell growth at 10^-8 M incubated for 48 hrs by sulforhodamine B assay; details: SK-MEL-28, 48 h, read-out: Activity
NCI-H23 [13] = assay: Growth inhibition of human NCI-H23 cells assessed as cell growth at 10^-5 M incubated for 48 hrs by sulforhodamine B assay; details: NCI-H23, 48 h, read-out: Activity
[14] = Growth inhibition of human SKOV3 cells assessed as cell growth at 10^-8 M incubated for 48 hrs by sulforhodamine B assay; details: SK-OV-3, 48 h, read-out: Activity
EKVX [15] = assay: Growth inhibition of human EKVX cells assessed as cell growth at 10^-7 M incubated for 48 hrs by sulforhodamine B assay; details: read-out: Activity; method in brief: as §2
EKVX [16] = assay: Growth inhibition of human EKVX cells assessed as cell growth at 10 uM incubated for 48 hrs by sulforhodamine B assay; details: read-out: Activity
Method in brief: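 Primary screen at one dose (10 µM) across 60 human cancer cell lines. Readout was growth percent relative to untreated control and time-zero.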

MDA-MB-468 = assay: Growth inhibition of human MDA-MB-468 cells assessed as cell growth at 10^-7 M incubated for 48 hrs by sulforhodamine B assay; details: MDA-MB-468, 48 h, read-out: Activity
[17] = Growth inhibition of human SKOV3 cells assessed as cell growth at 10^-6 M incubated for 48 hrs by sulforhodamine B assay; details: SK-OV-3, 48 h, read-out: Activity
M14 = assay: Growth inhibition of human M14 cells incubated for 48 hrs by sulforhodamine B assay; details: M14, 48 h; method in brief: as §1
SK-MEL-2 = assay: Growth inhibition of human SK-MEL-2 cells assessed as cell growth at 10 uM incubated for 48 hrs by sulforhodamine B assay; details: SK-MEL-2, 48 h, read-out: Activity
[18] = read-out: LC50 (the source's name)
[19] = read-out: pLC50 (the source's name) (converted)

What does the source list for `c1ccc2[nH]c(-c3ccc(Nc4nc(N5CCCCC5)nc(N5CCOCC5)n4)cc3)nc2c1`?
GI50 (MDA-MB-435; read-out: GI50): 2.06 µM; CC50 (MDA-MB-435; [18]): > 100 µM; TGI (MDA-MB-435; read-out: TGI): 4.59 µM; GI50 (MDA-MB-435; read-out: pGI50 (converted)): 2.04 µM; CC50 (MDA-MB-435; [19]): > 100 µM; TGI (MDA-MB-435; read-out: pTGI (converted)): 4.57 µM; growth at 10 µM [1]: 12.4%; growth at 0.01 µM [2]: 90%; growth at 10 µM (SR [3]): 9.79%; growth at 0.1 µM (KM12): 103%; growth at 10 µM (SR [4]): -14%; GI50 (SK-MEL-28 [5]; read-out: GI50): 1.8 µM; CC50 (SK-MEL-28 [5]; [18]): 8.97 µM; TGI (SK-MEL-28 [5]; read-out: TGI): 4.02 µM; GI50 (SK-MEL-28 [5]; read-out: pGI50 (converted)): 1.82 µM; CC50 (SK-MEL-28 [5]; [19]): 8.91 µM; TGI (SK-MEL-28 [5]; read-out: pTGI (converted)): 3.98 µM; growth at 0.01 µM [6]: 99%; growth at 10 µM [7]: 16%; GI50 ([8]; read-out: GI50): 3.98 µM; CC50 [8, 18]: > 100 µM; TGI ([8]; read-out: TGI): 25.4 µM; GI50 ([8]; read-out: pGI50 (converted)): 3.98 µM; CC50 [8, 19]: > 100 µM; TGI ([8]; read-out: pTGI (converted)): 25.1 µM; growth at 10 µM (NCI/ADR-RES): 28%; growth at 10 µM (ACHN): 9%; growth at 10 µM [9]: -0.68%; growth at 100 µM [10]: -32%; GI50 (A498; read-out: GI50): 1.77 µM; CC50 (A498; [18]): 9.89 µM; TGI (A498; read-out: TGI): 4.18 µM; GI50 (A498; read-out: pGI50 (converted)): 1.78 µM; CC50 (A498; [19]): 10 µM; TGI (A498; read-out: pTGI (converted)): 4.17 µM; GI50 (NCI-H23 [11]; read-out: GI50): 3.05 µM; CC50 (NCI-H23 [11]; [18]): > 100 µM; TGI (NCI-H23 [11]; read-out: TGI): 15.7 µM; GI50 (NCI-H23 [11]; read-out: pGI50 (converted)): 3.02 µM; CC50 (NCI-H23 [11]; [19]): > 100 µM; TGI (NCI-H23 [11]; read-out: pTGI (converted)): 15.8 µM; growth at 0.01 µM (Malme-3M): 86%; growth at 0.01 µM (SK-MEL-28 [12]): 100%; growth at 10 µM (NCI-H23 [13]): 6%; growth at 0.01 µM [14]: 97%; growth at 0.1 µM (EKVX [15]): 93%; growth at 10 µM (EKVX [16]): 27.7%; growth at 0.1 µM (MDA-MB-468): 100%; growth at 1 µM [17]: 102%; GI50 (M14; read-out: GI50): 2.05 µM; CC50 (M14; [18]): 15.6 µM; TGI (M14; read-out: TGI): 4.72 µM; GI50 (M14; read-out: pGI50 (converted)): 2.04 µM; CC50 (M14; [19]): 15.5 µM; TGI (M14; read-out: pTGI (converted)): 4.68 µM; growth at 10 µM (SK-MEL-2): -20.6%

What does the source list for `c1ccc(-c2nc(Nc3ccc(-c4nc5ccccc5[nH]4)cc3)nc(N3CCOCC3)n2)cc1`?
GI50 (MDA-MB-435; read-out: GI50): 1.76 µM; CC50 (MDA-MB-435; [18]): 6.11 µM; TGI (MDA-MB-435; read-out: TGI): 3.28 µM; GI50 (MDA-MB-435; read-out: pGI50 (converted)): 1.78 µM; CC50 (MDA-MB-435; [19]): 6.17 µM; TGI (MDA-MB-435; read-out: pTGI (converted)): 3.31 µM; growth at 10 µM [1]: -35.5%; growth at 0.01 µM [2]: 91%; growth at 10 µM (SR [3]): 8.94%; growth at 0.1 µM (KM12): 97%; growth at 10 µM (SR [4]): -26%; GI50 (SK-MEL-28 [5]; read-out: GI50): 1.56 µM; CC50 (SK-MEL-28 [5]; [18]): 6.12 µM; TGI (SK-MEL-28 [5]; read-out: TGI): 3.09 µM; GI50 (SK-MEL-28 [5]; read-out: pGI50 (converted)): 1.55 µM; CC50 (SK-MEL-28 [5]; [19]): 6.17 µM; TGI (SK-MEL-28 [5]; read-out: pTGI (converted)): 3.09 µM; growth at 0.01 µM [6]: 98%; growth at 10 µM [7]: -73%; GI50 ([8]; read-out: GI50): 1.68 µM; CC50 [8, 18]: 5.63 µM; TGI ([8]; read-out: TGI): 3.08 µM; GI50 ([8]; read-out: pGI50 (converted)): 1.7 µM; CC50 [8, 19]: 5.62 µM; TGI ([8]; read-out: pTGI (converted)): 3.09 µM; growth at 10 µM (NCI/ADR-RES): -28%; growth at 10 µM (ACHN): -82%; growth at 10 µM [9]: -89.7%; growth at 100 µM [10]: -94%; GI50 (A498; read-out: GI50): 1.09 µM; CC50 (A498; [18]): 6.31 µM; TGI (A498; read-out: TGI): 2.62 µM; GI50 (A498; read-out: pGI50 (converted)): 1.1 µM; CC50 (A498; [19]): 6.31 µM; TGI (A498; read-out: pTGI (converted)): 2.63 µM; GI50 (NCI-H23 [11]; read-out: GI50): 2.07 µM; CC50 (NCI-H23 [11]; [18]): 68.7 µM; TGI (NCI-H23 [11]; read-out: TGI): 4.78 µM; GI50 (NCI-H23 [11]; read-out: pGI50 (converted)): 2.09 µM; CC50 (NCI-H23 [11]; [19]): 69.2 µM; TGI (NCI-H23 [11]; read-out: pTGI (converted)): 4.79 µM; growth at 0.01 µM (Malme-3M): 106%; growth at 0.01 µM (SK-MEL-28 [12]): 103%; growth at 10 µM (NCI-H23 [13]): -44%; growth at 0.01 µM [14]: 95%; growth at 0.1 µM (EKVX [15]): 88%; growth at 10 µM (EKVX [16]): -66.9%; growth at 0.1 µM (MDA-MB-468): 112%; growth at 1 µM [17]: 104%; GI50 (M14; read-out: GI50): 1.34 µM; CC50 (M14; [18]): 6.3 µM; TGI (M14; read-out: TGI): 2.9 µM; GI50 (M14; read-out: pGI50 (converted)): 1.35 µM; CC50 (M14; [19]): 6.31 µM; TGI (M14; read-out: pTGI (converted)): 2.88 µM; growth at 10 µM (SK-MEL-2): -52.7%
